According to ChEMBL document CHEMBL4270628, “Design, synthesis, and evaluation of cystargolide-based β-lactones as potent proteasome inhibitors” (Eur J Med Chem, 2018):
Calls of active or inactive are those of the source. The calls are words filed in the database; no cut-off is given here.

Assays:
[1] = biological target: T1, Proteasome subunit beta type-1 (Saccharomyces cerevisiae (strain ATCC 204508 / S288c) (Baker's yeast), UniProt P38624); assay: Inhibition of yeast 20S proteasome beta1 subunit using fluorescent substrate pretreated for 30 mins followed by substrate addition and measured after 60 mins by fluorescence assay
T1 sequence (P38624 whole entry): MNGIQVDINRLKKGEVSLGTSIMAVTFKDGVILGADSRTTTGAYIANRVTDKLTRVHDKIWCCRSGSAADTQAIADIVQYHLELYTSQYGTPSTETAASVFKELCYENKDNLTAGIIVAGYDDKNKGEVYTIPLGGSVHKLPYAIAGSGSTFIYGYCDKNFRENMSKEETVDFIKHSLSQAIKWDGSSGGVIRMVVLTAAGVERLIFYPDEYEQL

[2] = biological target: T2, Proteasome subunit beta type-2 (Saccharomyces cerevisiae (strain ATCC 204508 / S288c) (Baker's yeast), UniProt P25043); assay: Inhibition of yeast 20S proteasome beta2 subunit using SUC-RLR-AMC as substrate pretreated for 30 mins followed by substrate addition and measured after 60 mins by fluorescence assay
T2 sequence (P25043 whole entry): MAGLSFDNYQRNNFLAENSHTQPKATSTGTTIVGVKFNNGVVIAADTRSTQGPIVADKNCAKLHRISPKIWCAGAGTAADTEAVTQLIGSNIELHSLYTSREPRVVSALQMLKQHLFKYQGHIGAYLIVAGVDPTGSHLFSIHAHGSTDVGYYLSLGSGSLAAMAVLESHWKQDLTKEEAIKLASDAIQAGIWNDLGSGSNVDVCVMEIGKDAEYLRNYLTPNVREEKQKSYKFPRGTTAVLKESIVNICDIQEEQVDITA
Outline: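 Fluorogenic substrate was then added (100 μM Suc-RLR-AMC solution for β2) and incubated 60 min at 37 °C; cleavage read at ex 360/em 480 nm. IC50 from nonlinear regression on normalized data, ±SD.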

[3] = Inhibition of yeast 20S proteasome beta5 subunit using Suc-LLVY-AMC as substrate pretreated for 30 mins followed by substrate addition and measured after 60 mins by fluorescence assay; set-up: species or system Saccharomyces cerevisiae
Outline: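 Purified yeast 20S proteasome at 8 μg/mL preincubated with compound 30 min at 37 °C; then 100 μM Suc-LLVY-AMC for 60 min at 37 °C; cleaved-AMC fluorescence ex 360/em 480 nm. IC50 by nonlinear regression on normalized data, confirmed in at least technical triplicate, reported ± SD.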

MCF7 = assay: Cytotoxicity against human MCF7 cells after 48 hrs by MTT assay; type: functional, cell-based; conditions: MCF7, 48 h
Outline: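 MCF7 cells plated at 4*10⁴ cells/mL and left overnight to adhere, then exposed to a concentration series for 48 h, with DMSO vehicle, untreated cells, and 100 μM phenylarsine oxide as controls. MTT (5 mg/mL stock in PBS) was added for 2 h at 37 °C. Formazan was dissolved in DMSO and OD read at 490 nm. The best three of quadruplicate wells were used; IC50 from nonlinear regression on normalized data, ±SD.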

MDA-MB-231 = assay: Cytotoxicity against human MDA-MB-231 cells after 48 hrs by MTT assay; type: functional, cell-based; conditions: MDA-MB-231, 48 h
Outline: (§1)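 MTT viability after 48 h exposure to a concentration series; MDA-MB-231 seeded at 4*10⁴ cells/mL and adhered overnight, RPMI 8226 at 4*10⁵ cells/mL and dosed immediately. MTT (5 mg/mL in PBS) added, 2 h at 37 °C; formazan dissolved in DMSO (MDA-MB-231) or DMF/SDS pH<4 (RPMI 8226); OD 490 nm.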

RPMI-8226 = assay: Cytotoxicity against human RPMI8226 cells after 48 hrs by MTT assay; type: functional, cell-based; conditions: RPMI-8226, 48 h; outline: as §1
[4] = biological target: T3, Proteasome Macropain subunit MB1 (Homo sapiens) (UniProt P28074); assay: Inhibition of 20S proteasome beta5 subunit in human MCF7 cells using Suc-LLVY-AMC as substrate pretreated for 1 hr followed by compound washout and cell lysis prior to substrate addition measured after 1 hr by fluorescence assay; type: cell-based
T3 sequence (whole entry): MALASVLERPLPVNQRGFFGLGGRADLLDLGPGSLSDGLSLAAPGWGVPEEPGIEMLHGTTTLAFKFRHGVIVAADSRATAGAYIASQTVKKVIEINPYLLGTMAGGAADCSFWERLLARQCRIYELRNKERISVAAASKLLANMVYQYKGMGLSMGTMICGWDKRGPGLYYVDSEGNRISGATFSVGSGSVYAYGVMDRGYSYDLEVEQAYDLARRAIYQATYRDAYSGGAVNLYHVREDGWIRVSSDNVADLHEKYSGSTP
Outline: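 Adherent MCF7 (500,000 cells/mL, overnight, ~100% confluent) dosed 1 h at 37 °C, 5% CO₂; washed twice with PBS, lysed in HEPES/Triton buffer on ice 1 h; 15 min at 37 °C, then 100 μM Suc-LLVY-AMC 1 h at 37 °C; ex 360/em 480 nm. IC50 from best three of four biological replicates per concentration.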

[5] = n-Octanol/Tris-HCl buffer partition coefficient, log P of the compound at 0.5 mg after 2 mins by RP-HPLC method; type: physicochemical
[6] = Half life in human AB serum by RP-HPLC analysis; type: ADME, cell-free
[7] = Half life in 0.1 M TEAA buffer by RP-HPLC analysis; type: physicochemical
[8] = biological target: T4, Proteasome subunit beta type-8 (Homo sapiens, UniProt P28062); assay: Inhibition of human immunoproteasome beta5 subunit using Suc-LLVY-AMC as substrate pretreated for 30 mins followed by substrate addition and measured after 60 mins by fluorescence assay
T4 sequence (P28062 whole entry): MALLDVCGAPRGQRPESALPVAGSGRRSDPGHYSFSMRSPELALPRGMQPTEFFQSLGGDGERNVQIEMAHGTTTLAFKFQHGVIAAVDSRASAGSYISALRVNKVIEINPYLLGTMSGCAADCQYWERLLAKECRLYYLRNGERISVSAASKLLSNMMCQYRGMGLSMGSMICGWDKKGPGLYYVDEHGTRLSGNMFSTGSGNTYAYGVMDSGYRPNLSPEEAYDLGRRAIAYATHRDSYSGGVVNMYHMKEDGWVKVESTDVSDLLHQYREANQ

[9] = biological target: T3, Proteasome Macropain subunit MB1 (Homo sapiens); assay: Inhibition of 20S proteasome beta5 subunit in human MCF7 cells assessed as accumulation of ubiuitinated protein at 1 to 10 uM after 9.5 hrs by Western blot analysis; type: cell-based
Jurkat [10] = assay: Induction of apoptosis in human Jurkat cells after 24 hrs by Annexin-V-FITC/propidium iodide staining based flow cytometry; type: functional, cell-based
Jurkat [11] = assay: Cell cycle arrest in human Jurkat cells assessed as accumulation at G2/M phase at 0.1 to 1 uM after 10 hrs by Vybrant DyeCycle Orange staining based flow cytometry; type: functional
[12] = biological target: T5, Proteasome Macropain subunit MB1 (Homo sapiens, UniProt P28074); assay: Inhibition of 20S proteasome beta5 subunit in human Jurkat cell lysate using Suc-LLVY-AMC as substrate pretreated for 30 mins followed by substrate addition and measured after 60 mins by fluorescence assay
T5 sequence (P28074 whole entry): T3 sequence (whole entry)
Outline: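 Lysate was preincubated with compound 30 min at 37 °C. 100 μM substrate solution was added: Suc-LLVY-AMC for β5, Suc-RLR-AMC for β2. IC50 by nonlinear regression, ±SD.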

[13] = biological target: T3, Proteasome Macropain subunit MB1 (Homo sapiens); assay: Binding affinity to 20S proteasome beta5 subunit in human Jurkat cell lysate assessed as decrease in protein hydrolysis at 100 uM pretreated for 30 mins followed by Suc-LLVY-AMC addition and measured after 1 hr by fluorescence assay
Outline: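 Compound diluted in lysis buffer, preincubated 30 min at 37 °C. Suc-LLVY-AMC added as 100 μM solution, 60 min at 37 °C. AMC fluorescence read at ex 360/em 480 nm. Best three of quadruplicates used; IC50 by nonlinear regression, ± SD.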

Row | SMILES | IC50 [1] | IC50 [2] | IC50 [3] | IC50 (MCF7) | IC50 (MDA-MB-231) | IC50 (RPMI-8226) | inhibition [4] | logP [5] | t1/2 [6] | t1/2 [7] | IC50 [8] | inhibition [9] | Activity (Jurkat [10]) | Activity (Jurkat [11]) | IC50 [12] | Activity [13]
1 | CC[C@H](C)[C@@H]1C(=O)O[C@H]1C(=O)N[C@H](C(=O)N[C@@H](COCc1ccccc1)C(=O)OCc1ccccc1)C(C)C | 17.8 µM | > 50 µM | 24.5 nM | 0.416 µM | 74 nM | 41 nM | Active | 1.52 | 16.1 min | 4.32 min | 9.1 nM | – | – | – | – | –
2 | CC[C@H](C)[C@@H]1C(=O)O[C@H]1C(=O)N[C@H](C(=O)N[C@H](C(=O)OCc1ccccc1)C(C)C)C(C)C | – | […] | – | 1.85 µM | 287 nM | 191 nM | Active | – | – | – | – | Active | Active | Active | – | –
3 | CC(C)[C@H](NC(=O)[C@@H]1OC(=O)[C@H]1C(C)C)C(=O)N[C@H](C(=O)OCc1ccccc1)C(C)C | – | – | 37.2 nM | 7 µM | – | – | Active | – | – | – | 44.7 nM | Active | Active | Active | – | –
4 | CC(C)[C@H](NC(=O)[C@@H](NC(=O)[C@@H]1OC(=O)[C@H]1C(C)C)C(C)C)C(=O)O | 10.1 µM | 61.6 µM | – | 84.7 µM | – | – | – | – | – | – | 681 nM | – | – | – | 900 nM | Active
